These results are taken from PubChem BioAssay AID1753 (Vanderbilt High Throughput Screening Facility, 2009).

Results filed as inconclusive are left out. Active and inactive are the calls of the source.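 The calls were made as follows: active = a converged dose-response curve, firm or less certain, in at least 2 of 3 replicates; inactive = the rest, inconclusive results apart.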

The test system of the test is native HEK293 thallium flux, FluoZin2 fluorescence, ouabain. The test can be described thus: native HEK thallium flux modulation with ouabain, dose response, counter-screen for KCC2 modulator project, HEK cells, counterscreen (AID 1753). The procedure, abridged: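 Material: Untransfected HEK cells, thallium flux | Buffer or medium: HBSS, 20 mM HEPES, 0.2 mM ouabain | Reagent: Thallium stimulus | Dosing: 11 points, 3-fold steps, up to 30 µM | Timing: Flux slope window 10–20 s after thallium addition | Signal: FluoZin2 fluorescence, 1 Hz kinetic imaging | Repeats: Three replicates, fitted individually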
On the technique in general: Counterscreens check selectivity or assay interference.

By EC50 is commonly meant the concentration needed to bring the measured effect to its halfway point. Take `COC(=O)[C@@H](NC(=O)O[C@@H]1C(=O)c2ccc(OC)cc2O[C@H]1c1cccc(C(F)(F)F)c1)C(C)C`: the EC50 is 1680 nM.
Turning to `CCCC(=O)OCC[N+](C)(C)C`, the EC50 is 8.1 nM (inactive).
With `NC(=S)N=Nc1c(O)n(Cc2ccccc2)c2ccccc12`, the EC50 was 124 nM (inactive).
The figure for `NC(=S)N=Nc1c(O)n(Cc2ccc(F)cc2)c2ccccc12` is 2250 nM; for `CC(C)c1ccc(OCC(=O)NNC(=O)c2cnccn2)cc1` it is 12200 nM (inactive); for `O=C(NC(=S)Nc1ccc2c(c1)OCO2)c1ccc(Cl)cc1` it is 75.7 nM (inactive).
The figure for `COc1ccc(Cn2c(=S)[nH]c3ccccc32)cc1` is 436 nM; for `Cc1onc(-c2ccccc2Cl)c1C(=O)NC(=S)Nc1ccc(C(C)C)cc1` it is 178 nM.
The figure for `COc1ccc(N2C(=S)N=C(Nc3cccc(C)c3)C23CCCCC3)cc1` is 1920 nM; for `CCOc1[nH]n(-c2ccccc2)c(=O)c1C=Nc1ccc(F)cc1F` it is 1430 nM.
For `Cc1ccc(-c2n[nH]c(=S)n2/N=C/C=C\c2ccccc2[N+](=O)[O-])cc1`, the EC50 is 1470 nM.
For `CC(=O)c1cccc(NC(=S)NC(=O)c2ccc(C)cc2)c1`, the EC50 was 888 nM.
`COc1ccc(-c2nnc(-c3ccc(OCC(C)C)cc3)o2)cc1`: the EC50 is 777 nM (inactive).
On to `Cn1nnnc1SCCNCc1ccncc1`, for which the EC50 was 21 nM (inactive).
To `Cc1nn(-c2ccccc2)c2sc(C(=O)N(Cc3ccco3)C(C)C(=O)NC(C)(C)C)cc12` (stereo not drawn) belongs 10400 nM (inactive); to `CCOc1cccc(C(=O)NC(=S)Nc2cccc(C)c2)c1`, 7280 nM.
To `O=C(NC(=S)Nc1cccc2cccnc12)c1cccs1` belongs 114 nM (inactive); to `COC(=O)c1sccc1NC(=S)OC`, 1800 nM.
